Measurements gathered from unrelated publications.
Lines come from different studies, so protocols differ.
Target: Serine/threonine-protein kinase 26 (STK26, Homo sapiens, UniProt Q9P289)

CN([C@@H]1CCc2c(CC(=O)O)c3cc(S(C)(=O)=O)ccc3n2C1)S(=O)(=O)c1ccc(F)cc1  remaining binding (cell-free assay, competition with immobilised ligand; 1 µM): 77%
c1cncc(-c2cccc(Nc3nccc(NC4CCCCC4)n3)c2)c1  remaining binding (binding, competition with immobilised ligand; 10 µM): 83%
COc1ncc2cc3ccccc3nc2c1C#N  remaining binding (cell-free assay, competition with immobilised ligand; 5 µM): 100%
O=C(NCCCN1CCOCC1)c1ccc(Nc2nccc(-c3cc4ccccc4s3)n2)cc1  remaining binding (binding, competition with immobilised ligand; 1 µM): 87%
COc1cnc(Nc2cccc(S(N)(=O)=O)c2)nc1N1CCN(c2ccccc2)C(=O)C1  remaining binding (binding, competition with immobilised ligand; 1 µM): 83%
CCN1CCN(Cc2ccc(C(=O)Nc3ccc(C)c(Oc4ccc5c(c4)CC(=O)N5)c3)cc2C(F)(F)F)CC1  remaining binding (binding, competition with immobilised ligand; 1 µM): 100%
FC(F)(F)Oc1cccc(-c2cnc3ccc(-c4ccncc4)nn23)c1  remaining binding (cell-free assay, competition with immobilised ligand; 5 µM): 59%
O=C(c1ccc(Nc2nccc(-c3cc4ccccc4s3)n2)cc1)N1CCC(N2CCCC2)CC1  remaining binding (binding, competition with immobilised ligand; 1 µM): 99%
CC(=O)c1c(NS(C)(=O)=O)c2cc(-c3ccc(Cl)cc3)c(-c3ccc(Cl)cc3Cl)nc2n(C)c1=O  remaining binding (cell-free assay, competition with immobilised ligand; 1 µM): 84%
O=C(NCCCN1CCOCC1)c1ccc(Nc2ncc(Cl)c(-c3ccc(Cl)s3)n2)cc1  remaining binding (binding, competition with immobilised ligand; 1 µM): 16%
CCC(=O)N[C@@H]1CC[C@H](C(=O)N(C)c2ccc(-c3nc4ccccc4o3)cc2)C1  remaining binding (cell-free assay, competition with immobilised ligand; 1 µM): 77%
CN1CCN(c2ccc(Nc3nccc(-c4ccccc4)n3)cc2C(F)(F)F)CC1  remaining binding (binding; 10 µM): 81%
O=C(Nc1c[nH]nc1C(=O)NC1CCNCC1)c1cc(F)cc(F)c1  remaining binding (binding, competition with immobilised ligand; 1 µM): 68%
Cc1nc(C2CCN(C(=O)c3ccc(OC(F)(F)F)cc3N)CC2)c2ncc(N3CCN(C)CC3)cc2n1  remaining binding (cell-free assay, competition with immobilised ligand; 1 µM): 100%
